What was measured:
[1] = biological target: T1, cGMP-inhibited 3',5'-cyclic phosphodiesterase 3A (Homo sapiens, UniProt Q14432); assay: Inhibition of human recombinant PDE3A assessed as cGMP hydrolysis at 50 uM after 60 mins by fluorescence polarization assay using tetramethylrhodamine-tagged cGMP as substrate
Outline: (§1)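 Single-point screen at 50 μM in triplicate. Recombinant PDE3A in 10 mM Tris-HCl pH 7.2, 10 mM MgCl2, 0.05% NaN3, 0.1% phosphate-free BSA. Substrate 50 nM FI-cAMP and/or TAMRA-cGMP, hydrolysis read simultaneously by IMAP fluorescence polarization after 60 min at room temperature and termination with binding solution.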

[2] = system: HT-29; assay: Growth inhibition of human HT-29 cells at 50 uM after 72 hrs by luminescent assay; assay type: functional; conditions: HT-29, 72 h, read-out: GI
Outline: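 HT-29 cells in RPMI 1640 with 5% FBS at 37 °C, 5% CO2, >95% viability required. Plated at 5000 cells/well and left 18–24 h, then given 50 μM compound in triplicate. Viability measured 72 h later by CellTiter-Glo luminescence.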

[3] = biological target: T1, cGMP-inhibited 3',5'-cyclic phosphodiesterase 3A; assay: Inhibition of human recombinant PDE3A assessed as cAMP hydrolysis at 50 uM after 60 mins by fluorescence polarization assay using fluorescein-tagged cAMP as substrate; outline: as §1
[4] = system: HT-29; assay: Growth inhibition of human HT-29 cells after 72 hrs by luminescent assay; assay type: functional, cell-based; conditions: HT-29, 72 h
Outline: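 HT-29 cells (ATCC) in RPMI 1640 + 5% FBS, 37 °C, 5% CO2; only cultures >95% viable (Trypan blue) used. Seeded 5000 cells/well, 18–24 h before treatment. Live cells read by CellTiter-Glo luminescence (ATP content) 72 h post-treatment.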

[5] = biological target: T1, cGMP-inhibited 3',5'-cyclic phosphodiesterase 3A; assay: Inhibition of human recombinant PDE3A assessed as cGMP hydrolysis after 60 mins by fluorescence polarization assay using tetramethylrhodamine-tagged cGMP as substrate

T1 sequence (Q14432 whole entry): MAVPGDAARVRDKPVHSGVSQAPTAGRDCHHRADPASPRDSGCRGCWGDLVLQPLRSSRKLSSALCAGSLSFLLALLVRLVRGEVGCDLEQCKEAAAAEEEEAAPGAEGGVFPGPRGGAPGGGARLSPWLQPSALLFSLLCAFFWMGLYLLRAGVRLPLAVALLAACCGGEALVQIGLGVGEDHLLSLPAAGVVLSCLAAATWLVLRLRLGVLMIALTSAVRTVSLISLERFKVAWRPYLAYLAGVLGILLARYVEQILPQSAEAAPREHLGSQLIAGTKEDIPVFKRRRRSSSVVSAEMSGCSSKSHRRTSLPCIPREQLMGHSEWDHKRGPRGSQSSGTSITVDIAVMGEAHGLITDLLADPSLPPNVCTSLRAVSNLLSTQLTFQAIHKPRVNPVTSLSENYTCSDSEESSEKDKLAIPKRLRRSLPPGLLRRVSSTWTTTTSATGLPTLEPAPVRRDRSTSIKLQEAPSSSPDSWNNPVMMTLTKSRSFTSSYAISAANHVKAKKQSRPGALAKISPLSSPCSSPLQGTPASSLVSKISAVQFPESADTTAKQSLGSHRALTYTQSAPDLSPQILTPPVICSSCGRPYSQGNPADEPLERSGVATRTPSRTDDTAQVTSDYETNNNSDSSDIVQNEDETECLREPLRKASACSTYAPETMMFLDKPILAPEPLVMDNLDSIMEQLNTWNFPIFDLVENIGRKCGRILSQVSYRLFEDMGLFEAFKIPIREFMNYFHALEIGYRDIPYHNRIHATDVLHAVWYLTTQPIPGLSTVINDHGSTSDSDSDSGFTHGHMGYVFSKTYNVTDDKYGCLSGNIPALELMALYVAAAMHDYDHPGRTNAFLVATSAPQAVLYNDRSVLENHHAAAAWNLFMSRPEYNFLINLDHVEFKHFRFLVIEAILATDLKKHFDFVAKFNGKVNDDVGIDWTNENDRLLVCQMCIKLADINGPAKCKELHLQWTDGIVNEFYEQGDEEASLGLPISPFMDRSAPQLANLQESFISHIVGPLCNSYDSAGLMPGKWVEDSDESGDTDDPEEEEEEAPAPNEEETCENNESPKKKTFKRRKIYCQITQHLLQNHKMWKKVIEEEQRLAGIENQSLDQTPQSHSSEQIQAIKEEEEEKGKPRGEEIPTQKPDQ

SMILES	inhibition [1] [%]	inhibition [3] [%]	IC50 [4] [µM]	IC50 [5] [µM]	inhibition of growth at 50 µM [2] [%]
COc1ccccc1-c1cc(-c2ccc(Br)cc2)[nH]c(=N)c1C#N	–	16.3	50	–	75
N#Cc1c(-c2cccs2)cc(-c2ccc(Br)cc2)[nH]c1=N	–	3.57	35	–	98.7
CCOc1ccccc1-c1cc(-c2ccc(Br)cc2)[nH]c(=N)c1C#N	126	37.9	13	–	99.8
COc1ccccc1-c1cc(-c2ccc(Br)cc2)[nH]c(=O)c1C#N	15.1	6.12	–	–	13.6
CCOc1ccccc1-c1cc(-c2ccc3c(c2)OCO3)[nH]c(=N)c1C#N	26.2	19	3	–	91.2
N#Cc1c(-c2cccs2)cc(-c2ccc3c(c2)OCO3)[nH]c1=N	10	5	–	–	-20
COc1ccccc1-c1cc(-c2ccc3c(c2)OCO3)[nH]c(=N)c1C#N	35	45	4.17	–	95
N#Cc1c(-c2ccsc2)cc(-c2ccc3c(c2)OCO3)[nH]c1=N	3	18	–	–	45
COc1ccccc1-c1cc(-c2ccc3c(c2)OCO3)[nH]c(=O)c1C#N	30	30	–	–	0
CCOc1ccc(-c2cc(-c3ccc(Br)cc3)[nH]c(=N)c2C#N)cc1	50	30	14.2	–	75
N#Cc1c(-c2ccsc2)cc(-c2ccc3c(c2)OCO3)[nH]c1=O	20	8	–	–	-25
N#Cc1c(-c2ccsc2)cc(-c2ccc(Br)cc2)[nH]c1=O	-5	2	–	–	-25

Now from value to molecule, other results behind:

inhibition [1] [%]	inhibition [3] [%]	IC50 [4] [µM]	IC50 [5] [µM]	SMILES	inhibition of growth at 50 µM [2] [%]
4	3	–	–	N#Cc1c(-c2cccs2)cc(-c2ccc(Br)cc2)[nH]c1=O	-20
22.3	10.5	–	–	CCOc1ccc(-c2cc(-c3ccc4c(c3)OCO4)[nH]c(=O)c2C#N)cc1	3.84
42	1.5	–	–	N#Cc1c(-c2ccsc2)cc(-c2ccc(Br)cc2)[nH]c1=N	-5
49.6	32.3	–	–	N#Cc1c(-c2cccs2)cc(-c2ccc3c(c2)OCO3)[nH]c1=O	6.14
35.2	13.1	–	–	CCOc1ccccc1-c1cc(-c2ccc(Br)cc2)[nH]c(=O)c1C#N	2.81
–	–	–	27	CCOc1ccccc1-c1cc(-c2ccc(Br)cc2)nc(N)c1C#N	–
10.8	4.76	–	–	CCOc1ccc(-c2cc(-c3ccc(Br)cc3)[nH]c(=O)c2C#N)cc1	10.7
35	77	> 50	–	Cc1[nH]c(=O)c(C#N)cc1-c1ccncc1 [MILRINONE]	0
-8.99	45.9	12	–	CCOc1ccc(-c2cc(-c3ccc4c(c3)OCO4)[nH]c(=N)c2C#N)cc1	87.7
14.4	7.65	–	–	CCOc1ccccc1-c1cc(-c2ccc3c(c2)OCO3)[nH]c(=O)c1C#N	8.28
